ChEMBL document CHEMBL1138251, “Synthesis and evaluation of antiparasitic activities of new 4-[5-(4-phenoxyphenyl)-2H-pyrazol-3-yl]morpholine derivatives” (J Med Chem, 2007)

What was measured:
[1] = tested on: L6; test: Cytotoxicity against rat L6 cells; assay type: cell-based
[2] = tested on: Trypanosoma brucei rhodesiense; test: Antiparasitic activity against Trypanosoma brucei rhodesiense STIB900 in procyclic stage; assay type: functional, organism-based
[3] = tested on: Leishmania donovani; test: Antiparasitic activity against Leishmania donovani MHOM-ET-67/L82 in amastigotes stage; assay type: functional, organism-based
In short: (§1)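 Microplate assay at pH 7.4. Organisms: L. donovani MHOM-ET-67/L82, T. b. rhodesiense STIB900, T. cruzi Tulahuen C4. Cytotoxicity used rat skeletal myoblast L-6 cells. Compounds were tested in duplicate at […], and actives were retested in duplicate down to 3.5 nM. IC50 was taken from sigmoidal inhibition curves. Reference standards: miltefosine (L. donovani), melarsoprol (T. b. rhodesiense), benznidazole (T. cruzi), podophyllotoxin (L-6).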

[4] = tested on: Trypanosoma cruzi; test: Antiparasitic activity against Trypanosoma cruzi Tulahuen C4 in amastigotes stage
[5] = tested on: Plasmodium falciparum; test: Antiparasitic activity against chloroquine, pyrimethamine-resistant Plasmodium falciparum K1 erythrocyte stage
[6] = tested on: Trypanosoma brucei rhodesiense; test: Antiparasitic activity against Trypanosoma brucei rhodesiense STIB900 in blood; assay type: functional, organism-based; in short: as §1

Structure (SMILES)	IC50 [1] [µM]	IC50 [2] [µM]	IC50 [3] [µM]	IC50 [4] [µM]	IC50 [5] [µM]	IC50 [6] [µM]
c1ccc(Oc2ccc(-c3cc(N4CCNCC4)[nH]n3)cc2)cc1	18	4.7	25.8	9.5	6.6	1.1
c1ccc(Oc2ccc(-c3cc(CN4CCOCC4)[nH]n3)cc2)cc1	150	54.9	15.6	45.3	> 14	4.1
O=C(Cn1ccnc1[N+](=O)[O-])NCc1ccccc1 [BENZNIDAZOLE]				2.13		
c1ccc(Oc2ccc(-c3cc(C4CCOCC4)[nH]n3)cc2)cc1	89.6	43	6.4	59	> 15	3.2
O=[N+]([O-])c1ccc(Oc2ccc(-c3cc(N4CCOCC4)[nH]n3)cc2)cc1	> 245	93.4	22.3	> 81	> 13	4.4
c1ccc(Oc2ccc(-c3cc(N4CCOCC4)[nH]n3)cc2)cc1	61.6	40.7	8	52	> 15	1
O=[N+]([O-])c1ccc(-n2nc(-c3ccc(Oc4ccccc4)cc3)cc2N2CCOCC2)cc1	> 203	> 203	4.8	> 67	3.7	28.8
O=C(CC(=O)C1CCOCC1)c1ccc(Oc2ccccc2)cc1	231	1.8	4.6	54.6	> 15	25.8
CSC(=CC(=O)c1ccc(Oc2ccc([N+](=O)[O-])cc2)cc1)SC	156	> 249	5.7	> 83	> 13	45.9
O=C(CC(=O)c1ccc(Oc2ccccc2)cc1)CN1CCOCC1	112	1	5.2	20.6	> 15	18.9
CCc1ccc(-c2cc(C3CCOCC3)[nH]n2)cc1	165	7.8	15.1	114	> 19	28.6
CC(C)(C)OC(=O)N1CCN(c2cc(-c3ccc(Oc4ccccc4)cc3)n[nH]2)CC1	30	17.6	2.3	12.8	8.1	2.9
Nc1ccc(Oc2ccc(-c3cc(N4CCOCC4)[nH]n3)cc2)cc1	> 267	> 267	20.3	> 89	> 14	17.7
CCCCCCCCCCCCCCCCOP(=O)([O-])OCC[N+](C)(C)C [MILTEFOSINE]			0.26			
CSC(=CC(=O)c1ccc(Oc2ccccc2)cc1)SC	34.5	16.6	9.7	24.4	> 15	51.4
Nc1nc(N)nc(Nc2ccc([As]3SCC(CO)S3)cc2)n1 (stereo unspecified) [MELARSOPROL]		0.13				0.01
Nc1ccc(-n2nc(-c3ccc(Oc4ccccc4)cc3)cc2N2CCOCC2)cc1	61.6	61.7	10.5	22	6.5	10.3
CCc1ccc(C(=O)CC(=O)C2CCOCC2)cc1	202	3.4	9.8	54.9	> 19	20.9
CSC(=CC(=O)c1ccc([N+](=O)[O-])cc1)SC	40.5	> 334	20.2	54.6	> 18	224
c1ccc(Oc2ccc(-c3cc(N4CCOCC4)on3)cc2)cc1	172	75.2	12.7	46.5	10.5	5.9
